High-throughput results: PubChem, The Scripps Research Institute Molecular Screening Center
MsrA inh: bovine MsrA enzyme inhibitors, primary screen, biochemical, absorbance, HTS; Methionine sulfoxide reductase A (Bos taurus); purified bovine MsrA, absorbance read-out; inhibition, % at 15.5 µM; 360,000 compounds, 0.75% hits;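 also: 0% = vehicle wells with enzyme and 100% = reference inhibitor wells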
bovine MsrA act: bovine MsrA enzyme activators, primary screen, biochemical, absorbance, HTS; purified bovine MsrA, absorbance read-out; activation, % at 10.6 µM; 360,000 compounds, 0.3% hits; AID 602163, 2012; in the data active = activation above about 7.5%;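 also: 0% = vehicle and 100% = reference activator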
procasp7 counter: procaspase-7 activators, primary screen, counter-screen for procaspase-3 activator project, biochemical, absorbance, HTS, human | recombinant procaspase-7, Ac-DEVD-pNA absorbance 405 nm; D23A/D198A/D206A triple mutant, cannot self-cleave; scale: DMSO 0, 5 µM enzyme 100 | AID 463210, 2010 | activation, % at 8.5 µM | Caspase-7 (Homo sapiens), P55210 | 330,000 compounds, 0.093% hits;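 active = percent activation above the screen-wide mean plus 3 SD, cut at about 25% in these data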
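System: Uncleavable procaspase-7 mutant enzyme; Amount: 2 µM procaspase-7 mutant as dispensed; Schedule: 1 h compound preincubation, 2 h substrate cleavage, 25 °C; Measured by: 405 nm absorbance of p-nitroaniline; Evaluation: percent activation from buffer-corrected 0–120 min absorbance change; Control set: low DMSO alone, high DMSO plus 5 µM PC-7.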
TbMetRS inhib: T. brucei MetRS inhibitors, primary screen, biochemical, luminescence; methionyl-tRNA synthetase (Trypanosoma brucei brucei); purified T. brucei MetRS, ATP depletion, Kinase-Glo luminescence; inhibition, % at 11.9 µM; 360,000 compounds, 0.4% hits;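 active = inhibition above a per-plate cutoff of the control wells' mean inhibition plus 3 SD, cut at about 5.5% in these data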;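 also: 0% = DMSO wells median and 100% = median of wells with control inhibitor compound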
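Assay system: T. brucei methionyl-tRNA synthetase, purified | Medium: HEPES buffer with MgCl2, KCl, DTT, spermine, BSA, pyrophosphatase | Compound: 11.9 µM single point | Incubation: 15 min enzyme-compound preincubation, 2 h reaction, 10 min detection, 25 °C | Measured by: Kinase-Glo luciferase luminescence reporting remaining unconsumed ATP | Measure: % inhibition normalized to control-well medians | Replication: Singlicate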
procasp3 activ: activators of human procaspase-3 D3A mutant, primary screen, biochemical, absorbance, PC-3 D3A mutant, single concentration | Caspase-3 (Homo sapiens), P42574 | recombinant procaspase-3 D3A, Ac-DEVD-pNA absorbance 405 nm | activation, % at 8.5 µM | 330,000 compounds, 0.11% hits;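 active = activation above the mean of all tested compounds plus 3 SD, cut at about 21% in these data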;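 also: 0% = DMSO alone and 100% = DMSO wells spiked with extra 5 µM PC-3 D3A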
Target sequence (P42574 whole entry D9A/D28A/D175A): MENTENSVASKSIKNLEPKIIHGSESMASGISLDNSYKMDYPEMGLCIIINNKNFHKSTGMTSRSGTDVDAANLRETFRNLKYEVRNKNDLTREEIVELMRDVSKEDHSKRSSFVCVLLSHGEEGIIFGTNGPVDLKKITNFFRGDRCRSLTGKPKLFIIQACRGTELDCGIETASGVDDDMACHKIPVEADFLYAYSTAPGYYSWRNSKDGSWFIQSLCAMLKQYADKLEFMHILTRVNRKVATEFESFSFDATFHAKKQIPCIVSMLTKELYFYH
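Assay system: Procaspase-3 D3A mutant, all three cleavage aspartates alanine. Buffer or medium: Zinc-free HEPES saline buffer with Triton X-100. Times: 1 h compound preincubation, 2 h substrate hydrolysis at 25 °C. Measured by: 405 nm absorbance of p-nitroaniline, reads at 0 and 120 min. Read-out basis: percent activation relative to control range. Replicates: singlicate.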
MsrA conf: bovine MsrA inhibitors, retest, confirmation, biochemical, absorbance, HTS | shares compounds with MsrA inh | purified bovine MsrA, absorbance read-out | inhibition, % at 15.5 µM | 2,300 compounds, 41% hits | AID 651822, 2012;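 also: coupled to thioredoxin reductase with NADPH and selenocystamine and DMSO as substrate; 0% = vehicle only and 100% = full effect of reference inhibitor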
An asterisk follows results filed as active; . = no result shown. Most compounds without a hit are left out; they make up all but 1.5% or so of the library. Rule as the data show it, unless noted: active = inhibition above about 4.5%; inactive = the rest.

SMILES | MsrA inh | bovine MsrA act | procasp7 counter | TbMetRS inhib | procasp3 activ | MsrA conf
O=C(N/N=C/c1ccc(O)cc1O)c1ccncc1 | 4.9* | -1 | 4 | 1 | -2 | 4
COC(=O)c1cc2c(c3c4cc(OC)ccc4n(S(=O)(=O)c4ccc(OC)cc4)c13)C(=O)N(Cc1ccc(N(C)C)cc1)C2 | 1 | . | . | . | . | .
C[C@H]1CN([C@@H](C)CO)C(=O)CCCn2cc(nn2)CO[C@@H]1CN(C)C(=O)c1ccc2ccn(C)c2c1 | -1 | . | . | . | . | .
O=C(N[C@H](C(=O)N1CCC[C@H]1C(=O)NCc1ccccc1)C1CCCCC1)c1ccccc1 | 0 | . | . | . | . | .
CN(C)C1=NC(=O)/C(=C\c2ccccc2)S1 | 6.5* | -2 | 9 | -1 | 0 | 3
Cc1ccc2nc(CN(C)C(=O)[C@H]3O[C@@H](n4cnc(C(N)=O)n4)[C@H](O)[C@@H]3O)[nH]c2c1 | 0 | . | . | . | . | .
Cc1ccc(/C=C/c2nnc(-c3cccs3)o2)cc1 | 1 | -14 | 4 | -2 | 4 | .
COCc1cc(C)n(CC(=O)N/N=C/c2ccc(-c3ccc(Cl)c(C(=O)O)c3)o2)c(=O)c1C#N | 9.1* | -6 | -9 | 1 | 8 | 9.7*
CN(Cc1ccco1)C(=O)[C@@H](Cc1ccccc1)NC(=O)[C@H]1O[C@@H](n2ccc(=O)[nH]c2=O)[C@H](O)[C@@H]1O | 0 | . | . | . | . | .
CSc1ccc(/C=N/NC(=O)c2cccc(O)c2)cc1 | 4.8* | -3 | 2 | -3 | -5 | 5.6*
COC(=O)C1=C(C)N(Cc2ccccc2C(F)(F)F)C(=NCc2ccc3c(c2)OCO3)NC1c1ccc(C(F)(F)F)cc1 (centres undefined) | -1 | . | . | . | . | .
COc1cc(OC)c(NC(=O)C(Sc2nc(C)cc(C)c2C#N)c2ccccc2)cc1Cl (centres undefined) | 1 | . | . | . | . | .
CCOC(=O)c1nnsc1-c1ccc(-c2snnc2C(=O)OCC)cc1 | 0 | -1 | 0 | 0 | -3 | .
COc1ccc(N(CCC#N)C(=O)/C(C#N)=C/c2cccs2)cc1 | 5.5* | -4 | -3 | 0 | 0 | 2
CN(C)c1ccc(/C=N/NC(=O)c2ccco2)cc1 | 4.7* | -3 | -6 | -1 | 5 | 5.1*
O=C(N[C@H](C(=O)N1CCC[C@H]1C(=O)NC1CCCC1)c1ccccc1)c1ccccc1 | 0 | . | . | . | . | .
O=C(N/N=C/c1ccc2c(c1)OCO2)c1ccc(Br)o1 | 7.5* | -4 | -6 | 0 | 3 | 8.3*
COc1ccc(C2=NS(=O)(=O)N(C)C(C(=O)NCc3cccs3)=C2)cc1OC | 4.7* | -2 | 6 | 0 | 4 | 2
Cc1coc2c(C)c3oc(=O)c(CCC(=O)NCCCN4CCCC4=O)c(C)c3cc12 | 2 | -2 | -6 | 0 | 2 | .
CC(Nc1nc2ccccc2n2cnnc12)c1ccccc1 (centres undefined) | 12* | -9 | 7 | 0 | -2 | 7.2*
O=[N+]([O-])c1cc(/C=N/Nc2nc3ccccc3[nH]2)c(O)cc1O | 5.7* | . | 5 | . | -6 | 5.0*
Cc1cc(N2CCN(CC(C)(C)O)C[C@@H]2C)ccc1N1CCN(CC(C)(C)O)[C@H](C)C1 | 1 | . | . | . | . | .
Cc1ccccc1OCC(=O)N/N=C/c1ccco1 | 0 | -8 | -1 | -2 | 5 | .
COC(=O)[C@]12C[C@H](CC(=O)NCc3cccc4ccccc34)C(=O)N(CCC3=CCCCC3)C1=C[C@H](C(C)(C)C)O[C@@H]2C | 0 | . | . | . | . | .
Oc1ccc(C=NN=Cc2ccco2)c(O)c1 | 4.9* | -6 | . | -1 | . | 5.4*
COc1ccc(/C=C(\NC(=O)c2ccco2)C(=O)Nc2ccc(C(C)=O)cc2)cc1 | 5.4* | -9 | . | 0 | . | 6.2*
O=C1[C@@H]2Cc3c([nH]c4ccccc34)C(c3ccccc3)N2C(=O)CN1CCO (some centres undefined) | -1 | -2 | 6 | -1 | 7 | .
CC1(C)CC(=O)c2sc(NS(=O)(=O)c3ccc(F)cc3)nc2C1 | 5.3* | -9 | 3 | -1 | 8 | 3
